Results pooled from the literature.
Lines come from different studies, so protocols differ.
Mode: inhibitor
FABP1: Fatty acid-binding protein, liver (FABP1, Homo sapiens, UniProt P07148)
SQLE: Squalene monooxygenase (SQLE, Homo sapiens, UniProt Q14534)
MAL12: Alpha-glucosidase MAL12 (MAL12, Saccharomyces cerevisiae S288c, UniProt P53341)

target	read-out	technique	pH	setting	IC50 [µM]	Compound
Focal adhesion kinase 1 (PTK2, Homo sapiens, UniProt Q05397)	enzyme activity	ELISA			15.9	NS(=O)(=O)c1ccc(-n2nc(C(=O)NN=Cc3ccccc3O)cc2-c2ccccc2)cc1
Solute carrier family 22 member 6 (SLC22A6, Homo sapiens, UniProt Q4U2R8, F438Y)	transporter uptake	fluorescence			1400	Nc1ccn(C[C@@H](CO)OCP(=O)(O)O)c(=O)n1
FABP1	cell-free assay	fluorescence	pH 7.4		3.6	Cc1cc(/C=C2\Oc3cc(OCC4CC4)ccc3C2=O)cc(C)c1OC(C)(C)C(=O)O
SQLE	enzyme activity	absorbance	pH 7.4	with preincubation	1.55	N#Cc1ccc2c(c1)N(CCCN1CCC(O)CC1)c1ccccc1S2
MAL12	enzyme activity	absorbance	pH 6.9		2.41	CC1CN(C(=O)Nc2ccc(Cl)c(Cl)c2)CCN1c1ccnc(Nc2ccc(Cl)cc2)n1 (centres unmarked)
Solute carrier family 22 member 6 (SLC22A6, Homo sapiens, UniProt Q4U2R8)	transporter uptake				1.59	C[C@H]1CN(C(=O)CC#N)[C@]12CCN(c1ncnc3[nH]ccc13)C2
FABP1	cell-free assay	fluorescence	pH 7.4		14.6	CCCOc1ccc2c(c1)O/C(=C\c1ccc(OCC(=O)O)cc1)C2=O
MAL12	enzyme activity	absorbance	pH 6.9		2.42	Cc1ccc(NC(=O)N2CCN(c3ccnc(Nc4ccc(Cl)cc4)n3)[C@@H](C)C2)cc1
MAL12	enzyme activity	absorbance			13.7	COc1ccc(-c2nn(-c3ccccc3)cc2C2C(C(C)=O)=C(C)n3c(=O)c4ccccc4c(=O)n32)cc1 (centres unmarked)
MAL12	enzyme activity	absorbance	pH 6.9		1.59	C[C@H]1CN(C(=O)Nc2ccc(C(F)(F)F)cc2)CCN1c1ccnc(Nc2ccc(Br)cc2)n1
Tyrosine-protein phosphatase non-receptor type 1 (PTPN1, Homo sapiens, UniProt P18031)	enzyme activity				10.9	CC[N+](CC)(CC)Cc1ccccc1.CC[N+](CC)(CC)Cc1ccccc1.[Br][Co-2]([Br])([Br])[Br]
FABP1	cell-free assay	fluorescence	pH 7.4		5.3	CCCCOc1ccc2c(c1)O/C(=C\c1cc(C)c(OC(C)(C)C(=O)O)c(C)c1)C2=O
MAL12	enzyme activity	absorbance	pH 6.9		3.45	C[C@H]1CN(C(=O)Nc2ccc(C(F)(F)F)cc2)CCN1c1ccnc(Nc2cccc(Cl)c2)n1
FABP1	cell-free assay	fluorescence	pH 7.4		9.6	Cc1cc(/C=C2\Oc3cc(OCCC(C)C)ccc3C2=O)cc(C)c1OC(C)(C)C(=O)O
SQLE	enzyme activity	radiometric			2.68	CC(C)=CCC/C(C)=C/CC/C(C)=C/CC/C=C(\C)CC/C=C(\C)CCCNC1CC1
MAL12	enzyme activity	absorbance			108	CC1(C)CC(=O)C2=C(C1)n1c(=O)c3ccccc3c(=O)n1C2c1cn(-c2ccccc2)nc1-c1ccc(O)cc1 (centres unmarked)
SQLE	enzyme activity	radiometric			2.5	O=C(O)[C@H]1O[C@@H](Oc2cc3oc(-c4ccccc4)cc(=O)c3c(O)c2O)[C@H](O)[C@@H](O)[C@@H]1O
MAL12	enzyme activity	absorbance	pH 6.9		3.71	C[C@H]1CN(C(=O)Nc2ccc(C(F)(F)F)cc2)CCN1c1ccnc(Nc2ccc(O)cc2)n1
FABP1	cell-free assay	fluorescence	pH 7.4		4.8	CCCOc1ccc2c(c1)O/C(=C\c1cc(C)c(OC(C)(C)C(=O)O)c(C)c1)C2=O
SQLE	enzyme activity	absorbance	pH 7.4	with preincubation	1.44	CC(=O)c1ccc2c(c1)N(CCCN1CCC(CCO)CC1)c1ccccc1S2
Solute carrier family 22 member 6 (SLC22A6, Homo sapiens, UniProt Q4U2R8, F442A)	transporter uptake	fluorescence			17.7	COc1ccc(Cl)cc1C(=O)NCCc1ccc(S(=O)(=O)NC(=O)NC2CCCCC2)cc1
FABP1	cell-free assay	fluorescence	pH 7.4		4.8	Cc1cc(/C=C2\Oc3cc(OCC(C)C)ccc3C2=O)cc(C)c1OC(C)(C)C(=O)O
MAL12	enzyme activity	absorbance	pH 6.9		12	C[C@H]1CN(C(=O)Nc2ccc(C(F)(F)F)cc2)CCN1c1ccnc(Nc2ccc(Cl)cc2Cl)n1
Disintegrin and metalloproteinase domain-containing protein 10 (ADAM10, Homo sapiens, UniProt O14672)	enzyme activity				0.776	CNC(=O)[C@H](Cc1c[nH]c2ccccc12)NC(=O)[C@@H](CC(=O)NO)CC(C)C
MAL12	enzyme activity	absorbance	pH 6.9		7.43	COc1ccc(NC(=O)N2CCN(c3ccnc(Nc4ccc(Cl)cc4)n3)[C@@H](C)C2)cc1
SQLE	enzyme activity	radiometric			11.5	COc1cc(-c2oc3cc(O)cc(O)c3c(=O)c2O)ccc1O
FABP1	cell-free assay	fluorescence	pH 7.4		9.2	CCCOc1ccc2c(c1)O/C(=C\c1ccc(OC(C)(C)C(=O)O)c(F)c1)C2=O
Amine oxidase [flavin-containing] A (MAOA, Homo sapiens, UniProt P21397)	enzyme activity				> 30	NC/C(=C\F)COc1cccc(Cn2c(=S)[nH]c(=O)c3[nH]cnc32)c1
SQLE	enzyme activity	radiometric			4.47	O=c1cc(-c2ccccc2)oc2cc(O)cc(O)c12
